Assay results reported in ChEMBL document CHEMBL1153852, “Steroidal lactones as inhibitors of 17beta-hydroxysteroid dehydrogenase type 5: chemical synthesis, enzyme inhibitory activity, and assessment of estrogenic and androgenic activities” (Eur J Med Chem, 2009).
Activity calls are given as the source filed them. No cut-off for these calls is given here.

Key:
[1] = biological target: T1, Aldo-keto reductase family 1 member C3 (Homo sapiens) (UniProt P42330); assay: Inhibition of human 17beta-HSD5 expressed in HEK293 cells assessed as enzyme-mediated transformation of [14C]-4-androstene-3,17-dione in to [14C]-testosterone at 0.3 uM after 18 hrs; type: cell-based
T1 sequence (whole entry): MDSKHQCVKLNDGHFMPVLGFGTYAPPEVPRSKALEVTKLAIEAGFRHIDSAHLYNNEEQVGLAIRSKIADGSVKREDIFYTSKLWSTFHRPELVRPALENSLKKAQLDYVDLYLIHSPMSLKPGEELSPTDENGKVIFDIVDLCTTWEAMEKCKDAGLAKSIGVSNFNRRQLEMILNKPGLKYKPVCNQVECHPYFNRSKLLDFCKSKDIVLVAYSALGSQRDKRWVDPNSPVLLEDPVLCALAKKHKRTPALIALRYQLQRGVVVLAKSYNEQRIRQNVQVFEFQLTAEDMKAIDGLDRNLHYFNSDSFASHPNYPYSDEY
Method in brief: (§1)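 Intact HEK-293 cells stably over-expressing human 17β-HSD5, in freshly changed culture medium. [14C]-4-androstene-3,17-dione is added at 100 nM with inhibitor from an ethanolic solution; controls get ethanol only. After 18 h the conversion to [14C]-T is measured.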

[2] = biological target: T1, Aldo-keto reductase family 1 member C3 (Homo sapiens); assay: Inhibition of human 17beta-HSD5 expressed in HEK293 cells assessed as enzyme-mediated transformation of [14C]-4-androstene-3,17-dione in to [14C]-testosterone at 3 uM after 18 hrs; type: cell-based; method in brief: as §1
[3] = biological target: T2, Aldo-keto reductase family 1 member C3 (Homo sapiens, UniProt P42330); assay: Inhibition of human 17beta-HSD5 expressed in HEK293 cells assessed as enzyme-mediated transformation of [14C]-4-androstene-3,17-dione in to [14C]-testosterone after 18 hrs; type: cell-based
T2 sequence (P42330 whole entry): T1 sequence (whole entry)
Method in brief: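 Intact HEK-293 cells stably over-expressing human 17β-HSD5, in fresh culture medium. [14C]-4-androstene-3,17-dione 0.1 μM with inhibitor added in ethanol (ethanol alone as control), 18 h.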

[4] = biological target: T3, 17-beta-hydroxysteroid dehydrogenase type 1 (Homo sapiens) (UniProt P14061); assay: Inhibition of human 17beta-HSD1 expressed in HEK293 cells assessed as enzyme-mediated transformation of [14C]-E1 in to [14C]-E2 at 0.1 uM; type: cell-based
T3 sequence (whole entry): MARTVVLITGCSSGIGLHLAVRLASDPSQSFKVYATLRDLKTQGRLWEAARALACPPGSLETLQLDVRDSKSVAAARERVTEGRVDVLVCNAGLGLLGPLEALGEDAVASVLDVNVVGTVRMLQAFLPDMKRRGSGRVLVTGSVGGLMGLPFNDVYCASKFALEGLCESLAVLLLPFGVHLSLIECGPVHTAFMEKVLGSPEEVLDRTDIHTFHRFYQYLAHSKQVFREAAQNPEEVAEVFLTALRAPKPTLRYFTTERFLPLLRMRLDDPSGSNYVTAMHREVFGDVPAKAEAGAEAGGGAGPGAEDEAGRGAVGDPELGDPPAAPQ

[5] = biological target: T3, 17-beta-hydroxysteroid dehydrogenase type 1 (Homo sapiens); assay: Inhibition of human 17beta-HSD1 expressed in HEK293 cells assessed as enzyme-mediated transformation of [14C]-E1 in to [14C]-E2 at 1 uM; type: cell-based
[6] = biological target: T4, 17-beta-hydroxysteroid dehydrogenase type 3 (Homo sapiens) (UniProt P37058); assay: Inhibition of human 17beta-HSD3 expressed in HEK293 cells assessed as enzyme-mediated transformation of [14C]-4-androstene-3,17-dione in to [14C]-testosterone at 0.1 uM; type: cell-based
T4 sequence (whole entry): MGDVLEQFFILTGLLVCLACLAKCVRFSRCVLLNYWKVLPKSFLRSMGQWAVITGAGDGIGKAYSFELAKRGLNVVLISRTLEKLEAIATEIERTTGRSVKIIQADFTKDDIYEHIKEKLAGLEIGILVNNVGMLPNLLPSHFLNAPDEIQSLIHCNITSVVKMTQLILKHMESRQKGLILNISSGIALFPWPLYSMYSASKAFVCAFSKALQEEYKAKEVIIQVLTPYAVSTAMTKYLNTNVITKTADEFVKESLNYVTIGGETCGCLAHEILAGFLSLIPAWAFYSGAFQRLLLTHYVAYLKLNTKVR

[7] = biological target: T4, 17-beta-hydroxysteroid dehydrogenase type 3 (Homo sapiens); assay: Inhibition of human 17beta-HSD3 expressed in HEK293 cells assessed as enzyme-mediated transformation of [14C]-4-androstene-3,17-dione in to [14C]-testosterone at 1 uM; type: cell-based
[8] = biological target: T5, 17-beta-hydroxysteroid dehydrogenase type 2 (Homo sapiens) (UniProt P37059); assay: Inhibition of human 17beta-HSD2 expressed in HEK293 cells assessed as enzyme-mediated transformation of [14C]-testosterone in to [14C]-4-androstene-3,17-dione at 0.1 uM; type: cell-based
T5 sequence (whole entry): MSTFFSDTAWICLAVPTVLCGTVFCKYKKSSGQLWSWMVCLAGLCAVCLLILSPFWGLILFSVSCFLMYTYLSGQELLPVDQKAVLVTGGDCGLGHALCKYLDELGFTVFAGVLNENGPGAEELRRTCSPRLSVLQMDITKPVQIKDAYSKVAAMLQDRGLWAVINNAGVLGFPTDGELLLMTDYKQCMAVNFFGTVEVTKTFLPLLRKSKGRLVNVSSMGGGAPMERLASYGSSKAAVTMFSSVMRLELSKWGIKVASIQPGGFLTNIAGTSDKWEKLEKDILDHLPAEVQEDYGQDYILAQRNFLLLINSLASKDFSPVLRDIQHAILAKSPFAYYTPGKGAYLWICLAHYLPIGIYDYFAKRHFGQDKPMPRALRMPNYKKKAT

[9] = biological target: T5, 17-beta-hydroxysteroid dehydrogenase type 2 (Homo sapiens); assay: Inhibition of human 17beta-HSD2 expressed in HEK293 cells assessed as enzyme-mediated transformation of [14C]-testosterone in to [14C]-4-androstene-3,17-dione at 1 uM; type: cell-based
[10] = biological target: T6, Progesterone receptor (Rattus norvegicus) (UniProt Q63449); assay: Binding affinity to rat uterus progesterone receptor at 0.01 uM
T6 sequence (whole entry): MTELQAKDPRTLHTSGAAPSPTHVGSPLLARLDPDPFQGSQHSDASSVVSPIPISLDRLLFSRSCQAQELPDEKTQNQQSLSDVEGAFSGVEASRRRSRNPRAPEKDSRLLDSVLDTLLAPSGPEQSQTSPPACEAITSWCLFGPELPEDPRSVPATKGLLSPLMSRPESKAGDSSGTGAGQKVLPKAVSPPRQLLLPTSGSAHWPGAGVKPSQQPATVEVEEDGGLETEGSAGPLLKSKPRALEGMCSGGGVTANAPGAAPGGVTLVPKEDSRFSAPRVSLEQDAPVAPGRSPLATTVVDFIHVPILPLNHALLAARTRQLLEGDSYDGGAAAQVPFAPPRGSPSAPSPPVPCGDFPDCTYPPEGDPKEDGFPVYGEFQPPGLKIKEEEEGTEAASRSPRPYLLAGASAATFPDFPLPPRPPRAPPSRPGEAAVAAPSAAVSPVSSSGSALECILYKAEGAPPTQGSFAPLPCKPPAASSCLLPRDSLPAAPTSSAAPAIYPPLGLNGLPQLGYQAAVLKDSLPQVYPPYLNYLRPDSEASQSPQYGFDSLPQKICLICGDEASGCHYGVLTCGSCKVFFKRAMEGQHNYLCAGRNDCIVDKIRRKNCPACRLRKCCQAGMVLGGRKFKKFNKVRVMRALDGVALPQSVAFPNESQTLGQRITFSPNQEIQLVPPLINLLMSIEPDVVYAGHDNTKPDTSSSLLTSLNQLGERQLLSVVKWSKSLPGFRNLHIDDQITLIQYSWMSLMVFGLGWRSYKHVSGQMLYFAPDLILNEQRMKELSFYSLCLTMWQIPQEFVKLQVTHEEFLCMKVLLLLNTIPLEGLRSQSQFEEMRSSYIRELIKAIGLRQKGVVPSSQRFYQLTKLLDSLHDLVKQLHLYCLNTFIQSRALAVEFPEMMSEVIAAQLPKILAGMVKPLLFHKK

Row | SMILES | inhibition [1] | inhibition [2] | IC50 [3] | other results
1 | CCCC1CC[C@@]2(CC[C@H]3[C@@H]4CCc5cc(O)ccc5[C@H]4CC[C@@]32C)OC1=O (mixture of isomers) | 41% | 83% | – | –
2 | C[C@]12CC[C@@H]3c4ccc(O)cc4CC[C@H]3[C@@H]1C[C@@H]1CCCC(=O)O[C@@H]12 | 70% | 91% | 66 nM | –
3 | CC1CC[C@@]2(CC[C@H]3[C@@H]4CCc5ccccc5[C@H]4CC[C@@]32C)OC1=O (stereo not given in full) | 91% | 94% | 6.1 nM | inhibition [4]: 21%; inhibition [5]: 21%; inhibition [6]: 25%; inhibition [7]: 64%
4 | CC1CC[C@@]2(CC[C@H]3[C@@H]4CCc5cc(O)ccc5[C@H]4CC[C@@]32C)OC1=O (mixture of isomers) | 93% | 94% | 16 nM | Activity [8]: Active; Activity [9]: Active
5 | C[C@]12CC[C@@H]3c4ccc(O)cc4CC[C@H]3[C@@H]1CC[C@@]21CCCC(=O)O1 | 92% | 95% | 20 nM | Activity [8]: Active; Activity [9]: Active; inhibition [6]: 25%; inhibition [7]: 34%
6 | C[C@]12CC[C@@H]3c4ccc(O)cc4CC[C@H]3[C@@H]1CC[C@@]21CCC(=O)O1 | 47% | 79% | – | –
7 | C[C@]12CC[C@@H]3c4ccc(O)cc4CC[C@H]3[C@@H]1CC[C@@H]2O | – | – | – | Activity [10]: 6%
8 | COC(=O)C1CC[C@@]2(CC[C@H]3[C@@H]4CCc5cc(O)ccc5[C@H]4CC[C@@]32C)OC1=O (mixture of isomers) | 78% | 92% | 72 nM | –
9 | COC1CC[C@@]2(CC[C@H]3[C@@H]4CCc5cc(O)ccc5[C@H]4CC[C@@]32C)O1 (stereo in doubt; 8) | 0% | 16% | – | –
10 | C[C@@H]1C[C@H]2[C@@H]3CCC4=CC(=O)C=C[C@]4(C)[C@@]3(F)[C@@H](O)C[C@]2(C)[C@@]1(O)C(=O)CO | – | – | – | Activity [10]: 0%
11 | C[C@]12CC[C@@H]3c4ccc(O)cc4CC[C@H]3[C@@H]1C[C@@H]1CC(=O)O[C@@H]12 | 30% | 62% | – | –
12 | C[C@]12CC[C@@H]3c4ccc(O)cc4CC[C@H]3[C@@H]1C[C@@H]1CCC(=O)O[C@@H]12 | 55% | 85% | – | –
13 | C[C@]12CCC(=O)C[C@@H]1CC[C@@H]1[C@@H]2CC[C@]2(C)[C@@H](O)CC[C@@H]12 | – | – | – | Activity [10]: 3%
14 | C[C@]12CCC(=O)C=C1CC[C@@H]1[C@@H]2CC[C@]2(C)C(=O)CC[C@@H]12 | 21% | 45% | – | –
15 | C[C@]12CC[C@@H]3c4ccc(O)cc4CC[C@H]3[C@@H]1C[C@H]1CCC(=O)O[C@H]12 | 6% | 52% | – | –
16 | CC(=O)S[C@@H]1CC2=CC(=O)CC[C@]2(C)[C@H]2CC[C@@]3(C)[C@@H](CC[C@@]34CCC(=O)O4)[C@H]12 | 27% | 57% | – | –
17 | C[C@]12CCC(=O)CC1C(=O)C[C@@H]1[C@@H]2CC[C@@]2(C)[C@H]1CC[C@@]21CCC(=O)O1 (stereo not given in full) | 14% | 45% | – | –
18 | C[C@]12CC[C@@H]3c4ccc(O)cc4CC[C@H]3[C@@H]1CC[C@@]21CCCCC(=O)O1 | 90% | 93% | 42 nM | –
19 | C=CCC1CC[C@@]2(CC[C@H]3[C@@H]4CCc5cc(O)ccc5[C@H]4CC[C@@]32C)OC1=O (mixture of isomers) | 68% | 91% | 107 nM | –
20 | C[C@]12CCC(=O)CC1CC[C@@H]1[C@@H]2CC[C@@]2(C)[C@H]1CC[C@@]21CCC(=O)O1 (stereo not given in full) | 15% | 63% | – | –
21 | C[C@]12CCC3(CCC(=O)O3)CC1CC[C@@H]1[C@@H]2CC[C@@]2(C)[C@H]1CC[C@@]21CCC(=O)O1 (stereo not given in full) | 7% | 29% | – | –
22 | COC1CC[C@@]2(CC[C@H]3[C@@H]4CCc5cc(O)ccc5[C@H]4CC[C@@]32C)O1 (stereo in doubt; 7) | 0% | 4% | – | –
23 | CC1CC(=O)O[C@]2(CC[C@H]3[C@@H]4CCc5cc(O)ccc5[C@H]4CC[C@@]32C)C1 (mixture of isomers) | 88% | 94% | 19 nM | –
24 | C[C@]12CCC(=O)C=C1CC[C@@H]1[C@@H]2CC[C@@]2(C)[C@H]1CC[C@@]21CCC(=O)O1 | 19% | 61% | – | –
25 | C[C@]12CC[C@@H]3c4ccc(O)cc4CC[C@H]3[C@@H]1CC[C@@]21CC=CC(=O)O1 | 79% | 92% | 49 nM | –
26 | C[C@]12CC[C@@H]3c4ccc(O)cc4CC[C@H]3[C@@H]1CC[C@@]21CCC(O)O1 (mixture of isomers) | 19% | 61% | – | –
27 | C[C@]12CC[C@@H]3c4ccc(O)cc4CC[C@H]3[C@@H]1CC[C@]21CCC(=O)O1 | 22% | 45% | – | –
